For one test, the system named is BALB/3T3. Briefly: Antiproliferative activity against mouse BALB/3T3 cells after 72 hrs. Format: cell-based. Conditions: BALB/3T3, 72 h. In a few lines: (§1)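 IC50 values (mean ± SD) were measured against human colon adenocarcinoma LoVo cells, their doxorubicin-resistant LoVo/DX subline, MV4-11 cells, and normal murine embryonic fibroblasts (BALB/3T3).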
Test [1] relates to LoVo. Briefly: Resistant index, ratio of IC50 for human LoVo/DX cells to IC50 for LoVo cells. Format: functional. An outline of the steps:
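Resistance index was calculated from IC50 values obtained in the doxorubicin-resistant LoVo/DX subline and the parental LoVo line. RI 0–2 is classed as sensitive, 2–10 as moderately sensitive, and above 10 as strongly resistant.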

The test system of test [2] is MV4-11. Put plainly: Antiproliferative activity against human MV4-11 cells after 72 hrs. Format: functional, cell-based. Conditions: MV4-11, 72 h. An outline of the steps: as §1
In test [3] the test system is LoVo. Briefly: Selectivity index, ratio of IC50 for mouse BALB/3T3 cells to IC50 for human LoVo cells. It is filed as functional. In a few lines:
(§2)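 Selectivity index is the IC50 in normal BALB/3T3 fibroblasts divided by the IC50 in the respective cancer line. SI above 1.0 is taken as a favourable value.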

For test [4], the system named is MV4-11. Briefly: Selectivity index, ratio of IC50 for mouse BALB/3T3 cells to IC50 for human MV4-11 cells. Format: functional. An outline of the steps:
as §2

Test [5] can be described thus: Selectivity index, ratio of IC50 for mouse BALB/3T3 cells to IC50 for human LoVo/DX cells. Format: functional. An outline of the steps: as §2
Test [6] concerns LoVo. Briefly: Antiproliferative activity against human LoVo cells after 72 hrs. Format: functional, cell-based. An outline of the steps:
as §1

Test [7] in a line: Antiproliferative activity against doxorubicin-resistant human LoVo/DX cells after 72 hrs. Format: functional, cell-based. An outline of the steps: as §1
A short description of test [8]: Ratio of doxorubicin IC50 to compound IC50 for doxorubicin-resistant human LoVo/DX cells. It is filed as functional.
The nature of test [9]: Ratio of cisplatin IC50 to compound IC50 for doxorubicin-resistant human LoVo/DX cells. It is filed as functional.

A word on the IC50: it is the point on the concentration scale where inhibition reaches its midpoint. The low end stands for greater potency in that assay, the high end for weaker potency in that assay.

Regarding `CC[C@@H](C(=O)[C@@H](C)[C@@H](O)[C@H](C)[C@@H]1O[C@@H]([C@@H](CC)C(=O)NCC(=O)OC)CC[C@@H]1C)[C@H]1O[C@]2(C=C[C@@H](O)[C@]3(CC[C@@](C)([C@H]4CC[C@](O)(CC)[C@H](C)O4)O3)O2)[C@H](C)C[C@@H]1C`, the half-maximal inhibitory concentration (IC50) with BALB/3T3 turned out to be 42.5 µM; with MV4-11 [2], 3.65 µM; with LoVo [6], 5.29 µM; in test [7], 3.93 µM. For the same compound, the “Ratio IC50” value is reported as 0.74 with LoVo [1], 8.03 in the test on LoVo [3], 11.64 in the test with MV4-11 [4] and 10.81 in [5].

Consider `CC[C@@H](C(=O)[C@@H](C)[C@@H](O)[C@H](C)[C@@H]1O[C@@H]([C@@H](CC)C(=O)N[C@@H](CO)C(=O)OC)CC[C@@H]1C)[C@H]1O[C@]2(C=C[C@@H](O)[C@]3(CC[C@@](C)([C@H]4CC[C@](O)(CC)[C@H](C)O4)O3)O2)[C@H](C)C[C@@H]1C`, for which the IC50 with BALB/3T3 was 40.1 µM; in the test with MV4-11 [2], 5.81 µM; in the test on LoVo [6], 17.7 µM; in test [7], 7.77 µM. Moreover, the “Ratio IC50” value with LoVo [1] is reported as 0.44; in the test with LoVo [3] it was 2.27; in the test with MV4-11 [4], 6.9; in test [5], 5.16.

`CC[C@@H](C(=O)[C@@H](C)[C@@H](O)[C@H](C)[C@@H]1O[C@@H]([C@@H](CC)C(=O)N[C@@H](Cc2cnc[nH]2)C(=O)OC)CC[C@@H]1C)[C@H]1O[C@]2(C=C[C@@H](O)[C@]3(CC[C@@](C)([C@H]4CC[C@](O)(CC)[C@H](C)O4)O3)O2)[C@H](C)C[C@@H]1C`: the IC50 was 37 µM with BALB/3T3, 0.8 µM in the test on MV4-11 [2], 3.67 µM in the test with LoVo [6] and 0.85 µM in test [7]. For the same compound, the “Ratio IC50” value with LoVo [1] worked out at 0.23; in test [8] it was 9; in [9], 3; in the test with LoVo [3], 10.08; with MV4-11 [4], 46.26; in [5] it was 43.54.

Regarding `CC[C@@H](C(=O)[C@@H](C)[C@@H](O)[C@H](C)[C@@H]1O[C@@H]([C@@H](CC)C(=O)N[C@@H](Cc2ccccc2)C(=O)OC)CC[C@@H]1C)[C@H]1O[C@]2(C=C[C@@H](O)[C@]3(CC[C@@](C)([C@H]4CC[C@](O)(CC)[C@H](C)O4)O3)O2)[C@H](C)C[C@@H]1C`, the IC50 came to 17 µM in the test with BALB/3T3, 2.89 µM in the test on MV4-11 [2], 3.49 µM in the test with LoVo [6] and 3.49 µM in test [7]. Also, the “Ratio IC50” value with LoVo [1] is 1; in the test with LoVo [3], 4.87; in the test on MV4-11 [4], 5.89; in test [5], 4.87.

Consider `CC[C@@H](C(=O)[C@@H](C)[C@@H](O)[C@H](C)[C@@H]1O[C@@H]([C@@H](CC)C(=O)N[C@@H](Cc2ccc(O)cc2)C(=O)OC)CC[C@@H]1C)[C@H]1O[C@]2(C=C[C@@H](O)[C@]3(CC[C@@](C)([C@H]4CC[C@](O)(CC)[C@H](C)O4)O3)O2)[C@H](C)C[C@@H]1C`, for which the IC50 in the test with BALB/3T3 turned out to be 43.4 µM; with MV4-11 [2] it was 3.55 µM; in the test with LoVo [6], 14.7 µM; in test [7], 7.12 µM. Further, the “Ratio IC50” value came to 0.48 in the test on LoVo [1], 2.95 in the test on LoVo [3], 12.22 with MV4-11 [4] and 6.09 in [5].

For `COc1cccc2c1C(=O)c1c(O)c3c(c(O)c1C2=O)C[C@@](O)(C(=O)CO)C[C@@H]3O[C@H]1C[C@H](N)[C@H](O)[C@H](C)O1` [DOXORUBICIN], the IC50 was determined as 0.31 µM in the test with BALB/3T3, 0.05 µM in the test on MV4-11 [2], 0.09 µM in the test with LoVo [6] and 7.26 µM in test [7]. The “Ratio IC50” value in the test on LoVo [1] stood at 80.67; in the test on LoVo [3] it was 3.44; with MV4-11 [4], 6.2; in [5], 0.04.

In the case of `CC[C@@H](C(=O)[C@@H](C)[C@@H](O)[C@H](C)[C@@H]1O[C@@H]([C@@H](CC)C(=O)O)CC[C@@H]1C)[C@H]1O[C@]2(C=C[C@@H](O)[C@]3(CC[C@@](C)([C@H]4CC[C@](O)(CC)[C@H](C)O4)O3)O2)[C@H](C)C[C@@H]1C` [SALINOMYCIN], the “Ratio IC50” value is reported as 1.11 with LoVo [1], 52.38 in the test on LoVo [3], 84.12 in the test on MV4-11 [4] and 47.05 in test [5]. The IC50 is 0.33 µM in the test with MV4-11 [2], 0.53 µM in the test on LoVo [6] and 0.59 µM in test [7].

Values taken from ChEMBL document CHEMBL3603839, “Synthesis and antiproliferative activity of new bioconjugates of Salinomycin with amino acid esters” (Bioorg Med Chem Lett, 2015).
